Laboratory results taken from ChEMBL document CHEMBL4400568, “The design of 1,4-naphthoquinone derivatives and mechanisms underlying apoptosis induction through ROS-dependent MAPK/Akt/STAT3 pathways in human lung cancer cells” (Bioorg Med Chem, 2019).
Active and inactive are the calls of the source. The rule behind the calls is not given here.

Tests used:
A549 [1] = assay: Induction of apoptosis in human A549 cells assessed as early apoptotic cells at 3 uM after 12 hrs by Annexin V-FITC/propidium iodide staining-based flow cytometric analysis (reference value: 2.73%); type: functional
A549 [2] = assay: Induction of apoptosis in human A549 cells assessed as late apoptotic cells at 3 uM after 24 hrs by Annexin V-FITC/propidium iodide staining-based flow cytometric analysis (reference value: 4.52%); type: functional
A549 [3] = assay: Induction of apoptosis in human A549 cells assessed as late apoptotic cells at 3 uM after 6 hrs by Annexin V-FITC/propidium iodide staining-based flow cytometric analysis (reference value: 4.52%); type: functional
A549 [4] = assay: Induction of apoptosis in human A549 cells assessed as early apoptotic cells at 3 uM after 3 hrs by Annexin V-FITC/propidium iodide staining-based flow cytometric analysis (reference value: 2.73%); type: functional
A549 [5] = assay: Induction of apoptosis in human A549 cells assessed as late apoptotic cells at 3 uM after 12 hrs by Annexin V-FITC/propidium iodide staining-based flow cytometric analysis (reference value: 4.52%); type: functional
NCI-H23 = assay: Cytotoxicity against human NCI-H23 cells assessed as reduction in cell viability after 24 hrs by MTT assay; type: functional, cell-based
In short: (§1)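 Log-phase cells seeded at 1 × 10⁴ per well. Lung cancer lines (A549, NCI-H23, NCI-H460) and normal lines (IMR-90, QSG-7701, HEK-293A) each exposed to 1, 3, 10, 30 and 100 μM for 24 h. MTT (5 mg/mL stock) added for 2 h at 37°C, formazan dissolved in DMSO, absorbance read at 490 nm. Three independent experiments, mean ± SD.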

IMR-90 = assay: Cytotoxicity against human IMR90 cells assessed as reduction in cell viability after 24 hrs by MTT assay; type: cell-based; conditions: imr-90, 24 h; in short: as §1
[6] = Cytotoxicity against human QSG7701 cells assessed as reduction in cell viability after 24 hrs by MTT assay; type: cell-based; in short: as §1
NCI-H460 = assay: Cytotoxicity against human NCI-H460 cells assessed as reduction in cell viability after 24 hrs by MTT assay; type: functional, cell-based; in short: as §1
A549 [7] = assay: Induction of apoptosis in human A549 cells assessed as late apoptotic cells at 3 uM after 3 hrs by Annexin V-FITC/propidium iodide staining-based flow cytometric analysis (reference value: 4.52%); type: functional
[8] = Cytotoxicity against HEK293A cells assessed as reduction in cell viability after 24 hrs by MTT assay; type: cell-based; conditions: human, hek293-a; in short: as §1
A549 [9] = assay: Induction of apoptosis in human A549 cells assessed as early apoptotic cells at 3 uM after 24 hrs by Annexin V-FITC/propidium iodide staining-based flow cytometric analysis (reference value: 2.73%); type: functional
A549 [10] = assay: Induction of apoptosis in human A549 cells assessed as early apoptotic cells at 3 uM after 6 hrs by Annexin V-FITC/propidium iodide staining-based flow cytometric analysis (reference value: 2.73%); type: functional

O=c1[nH]cc(F)c(=O)[nH]1 [FLUOROURACIL]
Activity (A549 [1]): 13.87% | Activity (A549 [2]): 4.22% | Activity (A549 [3]): 4.6% | Activity (A549 [4]): 7.91% | Activity (A549 [5]): 5.83% | Activity (NCI-H23): Active | Activity (IMR-90): Toxic | Activity [6]: Toxic | Activity (NCI-H460): Active | Activity (A549 [7]): 4.75% | Activity [8]: Toxic | Activity (A549 [9]): 23.86% | Activity (A549 [10]): 10.68%
